Assay [1] addresses T1, Peroxisome proliferator-activated receptor gamma (Homo sapiens) (UniProt P37231).
T1 sequence (whole entry): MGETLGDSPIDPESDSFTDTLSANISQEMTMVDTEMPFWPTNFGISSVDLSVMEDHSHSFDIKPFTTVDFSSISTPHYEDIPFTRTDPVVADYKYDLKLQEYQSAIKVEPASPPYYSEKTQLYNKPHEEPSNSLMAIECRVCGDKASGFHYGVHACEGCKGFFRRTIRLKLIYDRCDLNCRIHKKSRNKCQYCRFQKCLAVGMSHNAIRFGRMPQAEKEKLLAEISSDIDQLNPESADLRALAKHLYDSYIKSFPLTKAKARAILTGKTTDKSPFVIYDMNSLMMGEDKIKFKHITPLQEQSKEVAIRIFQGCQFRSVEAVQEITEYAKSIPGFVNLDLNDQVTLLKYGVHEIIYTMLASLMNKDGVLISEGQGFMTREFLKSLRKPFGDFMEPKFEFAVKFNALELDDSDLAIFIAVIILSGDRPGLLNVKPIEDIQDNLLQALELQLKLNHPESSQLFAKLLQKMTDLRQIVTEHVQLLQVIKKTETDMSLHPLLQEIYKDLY
In words: (§1) Activity at GAL4-tagged PPARgamma (unknown origin) expressed in COS7 cells assessed as receptor transactivation by luciferase reporter gene assay. In kind it is cell-based. Particulars: COS-7. In short, it runs like this:
(§2)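 Each PPAR subtype was tested as a Gal4 fusion carrying the human hinge region and LBD (cDNA from human monocytes) in transiently transfected COS-7 cells (Lipofectamine LTX), with a pFR-Luc reporter and pRL-SV40 for normalization. Compound in 0.1% DMSO was added 5 h post-transfection and incubated overnight. Firefly/renilla RLU was scaled to 1 μM GW7647 (α), L165,041 (δ) or pioglitazone (γ).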
(A reporter such as luciferase makes a cellular process visible.)

In assay [2] the target is T2, Peroxisome proliferator-activated receptor gamma (Homo sapiens, UniProt P37231).
T2 sequence (P37231 whole entry): T1 sequence (whole entry)
The description is as §1. In kind it is cell-based, COS-7. In short, it runs like this: as §2

The target in assay [3] is T3, Bile acid receptor (Homo sapiens) (UniProt Q96RI1).
T3 sequence (whole entry): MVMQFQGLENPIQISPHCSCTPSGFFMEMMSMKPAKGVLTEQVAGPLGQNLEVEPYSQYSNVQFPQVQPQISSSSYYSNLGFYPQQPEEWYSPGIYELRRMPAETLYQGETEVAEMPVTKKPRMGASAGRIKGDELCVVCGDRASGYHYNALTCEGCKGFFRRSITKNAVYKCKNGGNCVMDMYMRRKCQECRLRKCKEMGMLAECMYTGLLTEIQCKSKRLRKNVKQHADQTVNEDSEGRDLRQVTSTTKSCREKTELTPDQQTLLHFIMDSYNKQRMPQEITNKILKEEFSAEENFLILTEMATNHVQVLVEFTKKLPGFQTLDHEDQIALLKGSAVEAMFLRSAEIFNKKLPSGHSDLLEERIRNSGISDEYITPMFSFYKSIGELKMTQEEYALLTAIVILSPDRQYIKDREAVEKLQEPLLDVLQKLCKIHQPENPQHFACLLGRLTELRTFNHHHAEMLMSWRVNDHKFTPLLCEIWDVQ
In words: Agonist activity at FXR in human HepG2 cells assessed as induction of OSTalpha mrNA expression at 10 uM by quantitative PCR method. Format: cell-based. The essentials:
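HepG2 cells were seeded at 2 × 10⁶ per well. After 24 h they were switched to MEM with 1% charcoal-stripped FCS, and 24 h later dosed with compound (0.1, 0.3, 1, 3, 10 μM; 0.1% DMSO final) for 24 h. Total RNA was reverse transcribed and analysed by qPCR, GAPDH-normalized, ΔΔCt method. Samples were run in duplicate in ≥4 independent experiments.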

Assay [4] concerns the target T3, Bile acid receptor (Homo sapiens). Briefly: Agonist activity at FXR in human HepG2 cells assessed as induction of IBABP mrNA expression at 0.1 uM by quantitative PCR method. Format: cell-based.

pEC50: −log10 of the molar value.

For orientation: pEC50 means −log10 of the EC50, conventionally taken in molar units.

For `COc1ccc(C(=O)Nc2cccc(C(=O)O)c2)c(NC(=O)c2ccc(C(C)(C)C)cc2)c1`, in assay [1], the Emax amounted to 81%. In assay [2], the pEC50 is 5.52. Further, the results for the Activity in assay [3] and in assay [4] were 234% and 188%, respectively.

The record behind these values is ChEMBL document CHEMBL3351394 (J Med Chem, 2014).
